Experimental data of several laboratories.
Lines come from different studies, so protocols differ.
Cyp2e1: Cytochrome P450 2E1 (Cyp2e1, Rattus norvegicus, UniProt P05182)

| SMILES | target or system | test | system | setting | quantity | result |
| --- | --- | --- | --- | --- | --- | --- |
| O=C(O)C(F)(F)C(F)(F)C(F)(F)C(F)(F)C(F)(F)C(F)(F)C(F)(F)F | Solute carrier organic anion transporter family member 1B3 (SLCO1B3, Homo sapiens, UniProt Q9NPD5) | transporter uptake, substrate | CHO | 1 min, pH 7.4 | Km | 91.6 µM |
| OCCCCO | Cyp2e1 | enzyme activity, inhibitor | Fischer 344 rat, liver microsomes | 25 mM, 30 min | activity vs control | 17% |
| C=CC(=O)Nc1cccc(-c2snc3cc(-c4ccc(N)c(OC)c4)cnc23)c1 | Calu-3 | cell growth or viability, resazurin |  |  | CC50 | > 60 µM |
| Cc1ncc2n1-c1ccc(Cl)cc1C(c1ccccc1F)=NC2 |  | metabolic stability | male rat, liver microsomes | 1 µM | microsomal CLint | > 250 µL/min/mg |
| CCCCCn1nc(C(=O)Nc2cccc3ccccc23)c2ccccc21 |  | metabolic stability | Sprague-Dawley rat, liver microsomes | 1 µM, pH 7.4 | microsomal CLint | 430 µL/min/mg |
| C=CC1CO1 (stereo not shown) | Cyp2e1 | enzyme activity, inhibitor | rat, liver microsomes |  | Ki | 24 µM |
| NC(=O)c1c(NC(=O)c2cnn3c(C(F)(F)F)cc(-c4ccccc4)nc23)sc2c1CCCC2 | Calu-3 | cell growth or viability, MTT |  | 48 h | CC50 | > 125 µM |
| CCCCCn1cc(C(=O)Nc2cccc3ccccc23)c2ccccc21 |  | metabolic stability | Sprague-Dawley rat, liver microsomes | 1 µM, pH 7.4 | microsomal CLint | 310 µL/min/mg |
| COc1ccnc(C(=O)N[C@H]2COC(=O)[C@H](Cc3ccccc3)[C@@H](OC(=O)C(C)C)[C@H](C)OC2=O)c1OCOC(=O)C(C)C |  |  | rat | topical | LD50 | > 5000 mg/kg |
| O=c1c(O[C@@H]2O[C@H](CO)[C@@H](O)[C@H](O)[C@H]2O)c(-c2ccc(O)cc2)oc2cc(O)cc(O)c12 | MCF7 | cell growth or viability, WST-1 |  |  | IC50 | 15.7 µM |
| CC(C)(C)NC(=O)N[C@H](C(=O)N1C[C@H]2[C@@H]([C@H]1C(=O)NC(CC1CCC1)C(=O)C(N)=O)C2(C)C)C(C)(C)C (stereo partly shown) | Calu-3 | cell growth or viability, MTT |  | 48 h | CC50 | > 250 µM |
| N=c1c2c(-c3ccccc3)c(-c3ccccc3)n(Cc3ccccc3)c2ncn1[C@H]1CC[C@H](O)CC1 |  |  | female minipig, plasma | intravenous, 0.25 mg/kg, single dose | clearance | 0.6 mL/min/kg |
| CCN(CC)CCNC(=O)c1c(C)[nH]c(/C=C2\C(=O)Nc3ccc(F)cc32)c1C | Calu-3 | cell growth or viability, resazurin |  |  | CC50 | 45.7 µM |
